Measured values of several laboratories.
Target: Mitogen-activated protein kinase kinase kinase 11 (MAP3K11, Homo sapiens, UniProt Q16584)

O=C(c1ccc(Nc2ncc(Cl)c(-c3ccc(Cl)s3)n2)cc1)N1CCC(N2CCCC2)CC1
remaining binding (binding; competition with immobilised ligand; 1 µM): 13%

COc1cccc(CNC(=O)c2nc3scc(COCc4ccc(C(=O)O)cc4)c3c(=O)[nH]2)c1
remaining binding (cell-free assay; competition with immobilised ligand; 1 µM): 100%

CN(C)c1ncc(F)c(-c2cnn3ncccc23)n1
remaining binding (binding; 1 µM): 88%

O=C(Nc1c[nH]nc1C(=O)NC1CCNCC1)c1cc(F)cc(F)c1
remaining binding (binding; competition with immobilised ligand; 1 µM): 99%

COc1cnc(Nc2cccc(S(N)(=O)=O)c2)nc1N1CCN(c2ccccc2)CC1
remaining binding (binding; competition with immobilised ligand; 1 µM): 76%

CCN1CCN(Cc2ccc(C(=O)Nc3ccc(C)c(Oc4ccc5c(c4)CC(=O)N5)c3)cc2C(F)(F)F)CC1
remaining binding (binding; competition with immobilised ligand; 1 µM): 100%

CN(c1nccc(-c2cnn3ncccc23)n1)C1CC1
remaining binding (binding; 1 µM): 100%

O=C(c1ccc(Nc2nccc(-c3cc4ccccc4s3)n2)cc1)N1CCC(N2CCCC2)CC1
remaining binding (binding; competition with immobilised ligand; 1 µM): 57%

c1cnn2ncc(-c3ccnc(N4CCC45COC5)n3)c2c1
remaining binding (binding; 1 µM): 100%

O=C(NCCCN1CCOCC1)c1ccc(Nc2nccc(-c3cc4ccccc4s3)n2)cc1
remaining binding (binding; competition with immobilised ligand; 1 µM): 39%

C[C@@]1(Cc2ccc(C#N)cc2)C(=O)N(c2cc(Cl)cc(Cl)c2)c2ncc(C(=O)NC3(c4nc(C5CCC5)no4)CC3)n21
remaining binding (cell-free assay; competition with immobilised ligand; 1 µM): 100%

COc1ccnn2ncc(-c3ccnc(N(C)C)n3)c12
remaining binding (binding; 1 µM): 100%

O=C(Nc1ccc(Oc2ccc(F)cc2)cc1)N1CCc2ncccc2[C@H]1c1ccc(F)cc1
remaining binding (cell-free assay; competition with immobilised ligand; 1 µM): 78%

COc1ncc2cc3ccccc3nc2c1C#N
remaining binding (cell-free assay; competition with immobilised ligand; 5 µM): 86%

FC(F)(F)c1ccc2c(c1)nc(-c1cccnc1)n2C1CC1
remaining binding (cell-free assay; competition with immobilised ligand; 1 µM): 100%

CNC(=O)[C@@H]1CC[C@@H](n2c(-c3ccc4cnccc4c3)nc3ccc(C(=O)NCc4cccc(C(N)=O)c4)cc32)C1
remaining binding (binding; competition with immobilised ligand; 1 µM): 100%

CN1CCN(c2cnc3c(C4CCN(C(=O)c5ccc(OC(F)(F)F)cc5N)CC4)ncnc3c2)CC1
remaining binding (cell-free assay; competition with immobilised ligand; 1 µM): 100%

Cc1cnn2ncc(-c3ccnc(N(C)C)n3)c2c1
remaining binding (binding; 1 µM): 100%

Cc1c(NC(=O)c2cc(C(N)=O)nc3cc(F)ccc23)c(C(F)(F)F)nn1Cc1ccc(C#N)cc1
remaining binding (cell-free assay; competition with immobilised ligand; 1 µM): 100%

N[C@@H]1CCN(c2nccc(-c3cnn4ncccc34)n2)C1
remaining binding (binding; 1 µM): 99%
